Runt-SMMHC FRET: Runt domain-CBFb-SMMHC interaction inhibition; inhibition, % at 20 µM; Q01196+Q13951; 220,000 tested, 0.74% active; AID 1434; Cerulean-Runt/Venus-CBFb-SMMHC FRET ratio 530/480, 1 h;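 active = mean inhibition across duplicate retests at 20 µM reaching about 50%, limit read from the data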;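 also: 0% = DMSO wells and 100% = wells with excess untagged CBFb-SMMHC; inhibitors lower the FRET ratio by blocking Runt binding to CBFb-SMMHC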
RBBP9 inhibitor: inhibitors of human serine hydrolase RBBP9; O75884; recombinant RBBP9, FP-Rh probe fluorescence polarization; inhibition, % at 7.94 µM; 220,000 tested, 0.2% active; AID 1515;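 active = inhibition above the campaign mean of all tested compounds plus 3 SD, cut at about 14% in these data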;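 also: plate controls were DMSO wells with RBBP9 for no effect and wells lacking RBBP9 protein for full effect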
Target sequence (O75884 whole entry, looked up): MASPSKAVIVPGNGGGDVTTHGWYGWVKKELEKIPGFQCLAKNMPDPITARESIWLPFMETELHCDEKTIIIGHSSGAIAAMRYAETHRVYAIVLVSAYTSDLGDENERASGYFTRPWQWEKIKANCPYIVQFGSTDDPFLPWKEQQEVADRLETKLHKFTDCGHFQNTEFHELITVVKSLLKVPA
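Test system: recombinant human RBBP9; Timing: 30 min then 45 min, 25 °C; Detection: fluorescence polarization; Control set: RBBP9 with DMSO as uninhibited control, no-protein wells as full inhibition; Compound dosing: one concentration, 7.94 µM nominal, 0.794% DMSO; Probe or stimulus: FP-Rh activity-based probe, 375 nM before mixing.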
Runt-CBFb FRET: Runt domain-CBFb interaction inhibition; Q01196+Q13951; Cerulean-Runt/Venus-CBFb FRET ratio 530/480, 1 h; inhibition, % at 20 µM; 220,000 tested, 0.46% active; AID 1496;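 active = inhibition over about 50% at 20 µM in the single-dose screen, limit read from the data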;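 also: 0% = DMSO wells and 100% = excess unlabeled CBFb competitor control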
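test system = Cerulean-Runt domain fusion protein, energy donor | probe or stimulus = Venus-CBFb binding partner, 100 nM | incubation = two 1 h room-temperature incubations shielded from light | detection = fluorescence energy transfer, 422 nm excitation, 530/480 nm emission | measure = loss of energy transfer signal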
Hck-Nef inh: human Hck-Nef kinase inhibition; P08631; Recombinant Hck-YEEI plus Nef, Z-Lyte FRET kinase assay; inhibition, % at 20 µM; 220,000 tested, 0.68% active;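 active = Hck-Nef kinase inhibition above about 50%, limit read from the data; inactive = inhibition below that limit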;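 also: 0% = DMSO with Hck plus Nef and 100% = Hck alone without Nef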
Target sequence (P08631 whole entry, looked up): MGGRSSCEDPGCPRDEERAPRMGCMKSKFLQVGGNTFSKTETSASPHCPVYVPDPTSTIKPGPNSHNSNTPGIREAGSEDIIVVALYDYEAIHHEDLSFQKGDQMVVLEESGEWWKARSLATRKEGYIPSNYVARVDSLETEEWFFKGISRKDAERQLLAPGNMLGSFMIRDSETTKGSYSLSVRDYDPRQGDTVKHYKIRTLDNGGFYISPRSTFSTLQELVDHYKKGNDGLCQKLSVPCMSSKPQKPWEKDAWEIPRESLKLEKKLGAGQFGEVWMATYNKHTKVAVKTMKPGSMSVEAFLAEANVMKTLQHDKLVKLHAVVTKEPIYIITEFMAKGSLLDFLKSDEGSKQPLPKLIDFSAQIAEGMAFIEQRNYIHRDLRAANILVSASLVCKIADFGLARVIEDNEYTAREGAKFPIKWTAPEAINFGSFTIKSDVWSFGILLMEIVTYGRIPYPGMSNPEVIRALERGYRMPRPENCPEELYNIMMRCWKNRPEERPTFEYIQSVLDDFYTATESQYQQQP
PfM18AAP inh-1: PfM18AAP enzyme inhibition; recombinant PfM18AAP, H-Glu-NHMec fluorogenic cleavage; inhibition, % at 7.35 µM; 290,000 tested, 1.2% active;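 active = inhibition above the campaign mean inhibition over all tested compounds plus 3 SD, cut at about 28% in these data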;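 also: 0% = plate median of test compound wells and 100% = 2 mM ZnCl2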
RanGTP-Imp inh: inhibitors of RanGTP-importin-beta interaction, primary screen, biochemical, FRET, CFP-Ran, YFP-importin-beta, homogeneous; cell-free CFP-Ran/YFP-importin-beta FRET ratio; inhibition, % (test concentration not listed); 300,000 tested, 1.1% active; AID 2216;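 active = more than half of the replicate wells show a fall in the fluorescence ratio signal beyond about 16%, limit read from the data, passing the limit was not always enough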;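 also: 0% = DMSO wells and 100% = Ran loaded with GDP instead of GTP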
RUNX1 CBFb TR: disrupts human RUNX1 Runt domain binding to CBFb; shares compounds with Runt-CBFb FRET; TR-FRET RUNX1 Runt domain-CBFb binding; inhibition, % at 20 µM; 480 tested, 20% active; in the data active = inhibition above about 40%
RBBP9 inh conf: human RBBP9 inhibition, confirmation; recombinant RBBP9, FP-Rh probe fluorescence polarization; 410 tested, 36% active; AID 1537; shares compounds with RBBP9 inhibitor; inhibition, % at 7.94 µM;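 active = inhibition above the hit cutoff derived for the primary screen, cut at about 15% in these data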;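 also: 0% = RBBP9 with DMSO and 100% = wells lacking RBBP9 protein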
PfM18AAP inh-2: confirmation of Plasmodium falciparum M18 aspartyl aminopeptidase inhibitors. shares compounds with PfM18AAP inh-1. recombinant PfM18AAP, H-Glu-NHMec fluorogenic cleavage. inhibition, % at 7.35 µM. 2,400 tested, 28% active;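 active = mean inhibition over replicate wells above the hit cutoff set for the earlier primary screen, cut at about 29% in these data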;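 also: 0% = median of test compound wells and 100% = 2 mM ZnCl2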
CTSL1 confirm: Cathepsin L (human) inhibition, confirmation. shares compounds with PfM18AAP inh-1. purified cathepsin L1, Z-Leu-Arg-MCA fluorescence. inhibition, % at 5.96 µM. 2,400 tested, under 10 active;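 active = average inhibition across replicates above the hit cutoff set in the earlier primary screen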;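 also: 0% = median of test compound wells and 100% = Z-Phe-Ala-diazomethylketone 1 µM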
* hit, by the source's call. Only some compounds are listed: those with a hit (about 2.9% of all), similar ones and a draw of the others.

For O=C(CNc1n[nH]c(=O)[nH]c1=O)N/N=C/c1ccccc1 the results were Runt-SMMHC FRET 1.2, RBBP9 inhibitor 4.8, Runt-CBFb FRET -2.8, Hck-Nef inh 15.2, PfM18AAP inh-1 -0.3 and RanGTP-Imp inh 1.0.
Oc1ccc(O)c(Cc2nc3ccccc3[nH]2)c1 was read as Runt-SMMHC FRET 4.8, RBBP9 inhibitor 1.2, Runt-CBFb FRET 53.0*, Hck-Nef inh 17.1, PfM18AAP inh-1 44.2*, RanGTP-Imp inh -0.5, RUNX1 CBFb TR 24.2, PfM18AAP inh-2 71.2* and CTSL1 confirm -6.1.
`CCOC(=O)C1=C(C)N(c2ccc(C)cc2)C(=O)/C1=C\c1ccc(O)c(OC)c1` gave Runt-SMMHC FRET -13.0, RBBP9 inhibitor 14.7*, Runt-CBFb FRET 56.9*, Hck-Nef inh -36.1, PfM18AAP inh-1 15.6, RanGTP-Imp inh 7.1, RUNX1 CBFb TR 25.0 and RBBP9 inh conf 29.4*.
Screening Cc1cccc2sc(NC(=O)c3cccc(S(=O)(=O)N4CCc5ccccc54)c3)nc12 returned Runt-SMMHC FRET -0.9, RBBP9 inhibitor -8.0, Runt-CBFb FRET 1.1, Hck-Nef inh 1.8, PfM18AAP inh-1 -3.6 and RanGTP-Imp inh 4.1.
COC(CNC(=O)c1ccc2nc(-c3ccccc3)c(-c3ccccc3)nc2c1)OC was read as Runt-SMMHC FRET -5.8, RBBP9 inhibitor -8.3, Runt-CBFb FRET -2.1, Hck-Nef inh 9.0, PfM18AAP inh-1 -13.6 and RanGTP-Imp inh -1.9.
COc1ccc(CC(=O)NCC(=O)N=Nc2c(O)[nH]c3ccccc23)cc1 was read as PfM18AAP inh-1 7.9 and RanGTP-Imp inh inconclusive.
For C/C(=N/NC(=O)c1cc(O)c(O)c(O)c1)c1ccc([N+](=O)[O-])cc1 the results were Runt-SMMHC FRET 49.9, RBBP9 inhibitor 9.3, Runt-CBFb FRET 54.4*, Hck-Nef inh 23.3, PfM18AAP inh-1 49.6*, RanGTP-Imp inh 9.1, RUNX1 CBFb TR 67.0*, PfM18AAP inh-2 12.3 and CTSL1 confirm 2.3.
O=C(COc1ccccc1)NNc1c2ccccc2nc2ccccc12 was read as Runt-SMMHC FRET 80.6*, RBBP9 inhibitor 1.4, Runt-CBFb FRET 58.0*, Hck-Nef inh 1.1, PfM18AAP inh-1 2.1, RanGTP-Imp inh 5.2 and RUNX1 CBFb TR -1.0.
Screening CC1CC/C(=N/Nc2ccccc2)C(=O)N1 (stereo unspecified) returned Runt-SMMHC FRET 0.7, RBBP9 inhibitor -5.4, Runt-CBFb FRET 50.8*, Hck-Nef inh -1.0, PfM18AAP inh-1 0.4, RanGTP-Imp inh -3.3 and RUNX1 CBFb TR 14.2.
Screening CC1CCCN(S(=O)(=O)CCNC(=O)c2ccccc2)C1 (stereo unspecified) returned RanGTP-Imp inh -0.4.
`CCN1C(=O)[C@H]2[C@@H](c3ccc(C)cc3)N3C(=O)N(c4cccc(F)c4)C(=O)[C@@]3(C)[C@H]2C1=O` gave PfM18AAP inh-1 1.9 and RanGTP-Imp inh 9.8.
For COc1ccc(OC)c(NC(=O)NC2CCCc3ccccc32)c1 (stereo unspecified) the results were PfM18AAP inh-1 5.4 and RanGTP-Imp inh -1.8.
COc1ccccc1NS(=O)(=O)c1cc(NC(=O)c2cccs2)ccc1N1CCCC1 was read as Runt-SMMHC FRET 27.7, RBBP9 inhibitor -16.0, Runt-CBFb FRET 50.0*, Hck-Nef inh 7.5, PfM18AAP inh-1 36.1*, RanGTP-Imp inh -1.9, RUNX1 CBFb TR 7.3, PfM18AAP inh-2 -4.0 and CTSL1 confirm 3.4.
Screening O=CN/C=C/c1cc(O)ccc1O returned Runt-SMMHC FRET 58.7*, RBBP9 inhibitor 39.4*, Runt-CBFb FRET 64.6*, Hck-Nef inh -141.4, PfM18AAP inh-1 60.8*, RUNX1 CBFb TR -1.6, PfM18AAP inh-2 82.5* and CTSL1 confirm 0.2.
Screening O=c1[nH]c2ccccc2n1C1CCCCC1 returned Runt-SMMHC FRET -4.4, RBBP9 inhibitor 7.1, Runt-CBFb FRET 2.9, Hck-Nef inh 2.7, PfM18AAP inh-1 -3.6 and RanGTP-Imp inh 1.3.
`CC1CN(C(=O)CCC(=O)NCCCN2C(C)CCCC2C)c2ccccc2O1` (stereo unspecified) gave PfM18AAP inh-1 7.1 and RanGTP-Imp inh 2.4.
For CCOC(=O)c1cc2c(=O)n3ccccc3nc2n(Cc2ccco2)c1=NC(=O)c1cccc(OC)c1 the results were Runt-SMMHC FRET 86.3*, RBBP9 inhibitor 9.7, Runt-CBFb FRET 98.8*, Hck-Nef inh 29.8, PfM18AAP inh-1 0.2, RanGTP-Imp inh 33.0* and RUNX1 CBFb TR 55.4*.
For COc1ccc2cc(CCNC(=O)C(C)(C)C)c(=O)[nH]c2c1 the results were Runt-SMMHC FRET 3.6, RBBP9 inhibitor -2.1, Runt-CBFb FRET 3.5, Hck-Nef inh -6.4, PfM18AAP inh-1 6.3 and RanGTP-Imp inh -6.3.
Screening CCCn1c(=NC(=O)c2c(-c3c(F)cccc3Cl)noc2C)c(C(=O)OCC)cc2c(=O)n3ccccc3nc21 returned Runt-SMMHC FRET 60.1*, RBBP9 inhibitor -6.2, Runt-CBFb FRET 71.5*, Hck-Nef inh 11.6, PfM18AAP inh-1 3.6, RanGTP-Imp inh 0.8 and RUNX1 CBFb TR -79.4.
Screening Cc1nn(CCCC(=O)NC2CCC(C)CC2)c(=O)c2nn(-c3ccccc3)c(C)c12 (stereo unspecified) returned PfM18AAP inh-1 -12.8 and RanGTP-Imp inh 2.5.
`CNCc1ccccc1Sc1cc(O)ccc1O` gave Runt-SMMHC FRET 43.7, RBBP9 inhibitor 17.9*, Runt-CBFb FRET 51.5*, Hck-Nef inh 2.3, PfM18AAP inh-1 13.8, RUNX1 CBFb TR -2.2 and RBBP9 inh conf 83.8*.
For CCOC(=O)c1c(NC(C)=O)sc2c1CCC(C=O)=C2Sc1ccccc1 the results were Runt-SMMHC FRET 32.5, RBBP9 inhibitor -3.7, Runt-CBFb FRET 53.4*, Hck-Nef inh -1.9, PfM18AAP inh-1 40.4*, RanGTP-Imp inh 0.6, RUNX1 CBFb TR -19.4, PfM18AAP inh-2 -20.6 and CTSL1 confirm 1.4.
`Cn1c(=O)n(CC(=O)O)c(=O)c2c1nc1n2CCCN1CCc1ccccc1` gave PfM18AAP inh-1 2.1 and RanGTP-Imp inh 1.1.
